The nature of data set [1]: Intrinsic clearance in human liver microsomes in absence of NADPH by LC-MS/MS method. Type of data set: ADME, microsome. The conditions noted are these: read-out: CLH. A general note: Microsomes from liver hold many membrane-bound enzymes, among them those of drug oxidation.
Data set [2] is described as follows: Half life in human liver microsomes in absence of NADPH by LC-MS/MS method. Type of data set: ADME, microsome.
The nature of data set [3]: Intrinsic clearance in human liver microsomes in presence of NADPH by LC-MS/MS method. Type of data set: ADME, microsome. The conditions noted are these: read-out: CLH.
Data set [4] is described as follows: Half life in human liver microsomes in presence of NADPH by LC-MS/MS method. Type of data set: ADME, microsome.
Data set [5] has as its system Staphylococcus aureus. The data set is described as follows: Bactericidal activity against vancomycin-resistant Staphylococcus aureus VRSA10 after 18 hrs by broth microdilution method. Type of data set: functional. The conditions noted are these: VRSA10, 18 h. Summed up: (§1)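 From MIC wells without visible growth, 5 uL spotted onto Tryptic soy agar, incubated 37 °C for at least 18 h; MBC taken as lowest concentration giving 99.9% growth inhibition.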
For orientation: Dilution methods test growth across graded concentrations, often in twofold steps.

The subject of data set [6] is Staphylococcus aureus. The data set is described as follows: Antibacterial activity against methicillin-resistant Staphylococcus aureus USA200 NRS383 clinical isolate preincubated followed by bacterial subculturing for 2 weeks. Type of data set: functional.
The subject of data set [7] is Staphylococcus aureus. The data set is described as follows: Antibacterial activity against methicillin-resistant Staphylococcus aureus USA100 NRS382 clinical isolate after 20 hrs by broth microdilution method. Type of data set: functional. The conditions noted are these: USA100 NRS382, 20 h. Summed up: (§2)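 CLSI broth microdilution in cation-adjusted Mueller Hinton broth; compounds serially diluted, triplicate samples; 37 °C, 20 h. MIC read visually as lowest concentration with no visible growth; mean of triplicate determinations reported.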

The test system of data set [8] is Staphylococcus aureus. The data set is described as follows: Antibacterial activity against methicillin-resistant Staphylococcus aureus USA100 NRS382 clinical isolate preincubated followed by bacterial subculturing for 2 weeks. Type of data set: functional.
In data set [9] the test system is Staphylococcus aureus. The data set is described as follows: Antibacterial activity against methicillin-resistant Staphylococcus aureus USA300 NRS384 clinical isolate preincubated followed by bacterial subculturing for 2 weeks. Type of data set: functional.
Data set [10] deals with Staphylococcus aureus. The data set is described as follows: Bactericidal activity against methicillin-resistant Staphylococcus aureus USA300 NRS384 clinical isolate after 18 hrs by broth microdilution method. Type of data set: functional. The following applies: USA300 NRS384, 18 h. Summed up: as §1
In data set [11] the test system is Staphylococcus aureus. The data set is described as follows: Antibacterial activity against methicillin-resistant Staphylococcus aureus USA400 NRS123 clinical isolate preincubated followed by bacterial subculturing for 2 weeks. Type of data set: functional.
Data set [12] concerns Staphylococcus aureus. The data set is described as follows: Antibacterial activity against vancomycin-resistant Staphylococcus aureus VRSA4 after 20 hrs by broth microdilution method. Type of data set: functional. The following applies: VRSA4, 20 h. Summed up:
as §2

Data set [13] concerns Staphylococcus aureus. The data set is described as follows: Antibacterial activity against Staphylococcus aureus RN4220 NRS107 clinical isolate after 20 hrs by broth microdilution method. Type of data set: functional. The following applies: RN4220 NRS107, 20 h. Summed up: as §2
The subject of data set [14] is Staphylococcus aureus. The data set is described as follows: Bactericidal activity against vancomycin-resistant Staphylococcus aureus VRSA4 after 18 hrs by broth microdilution method. The conditions noted are these: VRSA4, 18 h. Type of data set: functional. Summed up: as §1
In data set [15] the test system is Staphylococcus aureus. The data set is described as follows: Bactericidal activity against methicillin-resistant Staphylococcus aureus USA200 NRS383 clinical isolate after 18 hrs by broth microdilution method. Type of data set: functional. The following applies: USA200 NRS383, 18 h. Summed up:
as §1

For data set [16], the system named is Staphylococcus aureus. The data set is described as follows: Antibacterial activity against vancomycin-resistant Staphylococcus aureus VRSA10 after 20 hrs by broth microdilution method. Type of data set: functional. The following applies: VRSA10, 20 h. Summed up:
as §2

Data set [17] relates to Staphylococcus aureus. The data set is described as follows: Antibacterial activity against methicillin-resistant Staphylococcus aureus USA200 NRS383 clinical isolate after 20 hrs by broth microdilution method. Type of data set: functional. The conditions noted are these: USA200 NRS383, 20 h. Summed up:
as §2

Data set [18] concerns Staphylococcus aureus. The data set is described as follows: Bactericidal activity against methicillin-resistant Staphylococcus aureus USA400 NRS123 clinical isolate after 18 hrs by broth microdilution method. Type of data set: functional. The following applies: USA400 NRS123, 18 h. Summed up: as §1
In data set [19] the test system is Staphylococcus aureus. The data set is described as follows: Antibacterial activity against methicillin-resistant Staphylococcus aureus USA400 NRS123 clinical isolate after 20 hrs by broth microdilution method. Type of data set: functional. The conditions noted are these: USA400 NRS123, 20 h. Summed up:
as §2

Data set [20] deals with Staphylococcus aureus. The data set is described as follows: Bactericidal activity against methicillin-resistant Staphylococcus aureus USA400 assessed as time required to reduce log10CFU of bacterial load at 4 times MIC by time kill assay. Type of data set: functional.
The test system of data set [21] is Staphylococcus aureus. The data set is described as follows: Bactericidal activity against methicillin-resistant Staphylococcus aureus USA100 NRS382 clinical isolate after 18 hrs by broth microdilution method. Type of data set: functional. The following applies: USA100 NRS382, 18 h. Summed up: as §1
Data set [22] concerns Staphylococcus aureus. The data set is described as follows: Antibacterial activity against methicillin-resistant Staphylococcus aureus USA300 NRS384 clinical isolate after 20 hrs by broth microdilution method. Type of data set: functional. The conditions noted are these: USA300 NRS384, 20 h. Summed up:
as §2

Data set [23] deals with Staphylococcus aureus. The data set is described as follows: Bactericidal activity against Staphylococcus aureus RN4220 NRS107 clinical isolate after 18 hrs by broth microdilution method. The conditions noted are these: RN4220 NRS107, 18 h. Type of data set: functional. Summed up: as §1
Data set [24] is described as follows: Apparent permeability across basolateral to apical side in human Caco2 cells at 10 uM after 2 hrs by LC-MS/MS method. Type of data set: ADME, cell-based. The following applies: Caco-2. In general terms: Caco-2 cells form a polarised layer with tight junctions and transporters.

The structures appear in SMILES notation. ≈ marks a conversion by molar mass, not a printed value. Calls of active or inactive are those of the source. The rule behind the calls is not given here.

`Cc1ncc2n1-c1ccc(Cl)cc1C(c1ccccc1F)=NC2` [MIDAZOLAM]: the microsomal CLint in [1] is less than 9.6 µL/min/mg; in data set [3] it was 402 µL/min/mg. The half-life is more than 240 min in data set [2] and 5.7 min in data set [4].
As to `C/C(=N\NC(=N)N)c1ccc(NC(=O)Nc2ccc(OCCCC(C)C)cc2)cc1`, the MBC in the data set on Staphylococcus aureus [5] came out at 4 µg/mL (≈ 9.74 µM); in the data set on Staphylococcus aureus [10], 8 µg/mL (≈ 19.5 µM); in the data set on Staphylococcus aureus [14], 4 µg/mL (≈ 9.74 µM); in the data set on Staphylococcus aureus [15] it was 8 µg/mL (≈ 19.5 µM); in the data set with Staphylococcus aureus [18], 8 µg/mL (≈ 19.5 µM); against Staphylococcus aureus [21], 8 µg/mL (≈ 19.5 µM). In the data set on Staphylococcus aureus [23], this molecule returned an MBC of 4 µg/mL (≈ 9.74 µM). In addition, the outcome in the data set on Staphylococcus aureus [6], in the data set with Staphylococcus aureus [8], in the data set with Staphylococcus aureus [9] and in the data set with Staphylococcus aureus [11] was Active. Also, the MIC in the data set on Staphylococcus aureus [7], against Staphylococcus aureus [12], in the data set on Staphylococcus aureus [13], in the data set with Staphylococcus aureus [16], against Staphylococcus aureus [17] and in the data set on Staphylococcus aureus [19] was 4 µg/mL (≈ 9.74 µM) throughout. Also, inhibition of growth against Staphylococcus aureus [22] (MIC) required 8 µg/mL (≈ 19.5 µM). The Time result with Staphylococcus aureus [20] is reported as “<=4 hr”.
For the molecule `CCCOc1ccc(NC(=O)Nc2ccc(/C(C)=N/NC(=N)N)cc2)cc1`, the MBC in the data set with Staphylococcus aureus [5] came out at 16 µg/mL (≈ 43.4 µM); against Staphylococcus aureus [10], 16 µg/mL (≈ 43.4 µM); in the data set on Staphylococcus aureus [14], 8 µg/mL (≈ 21.7 µM); with Staphylococcus aureus [15], 16 µg/mL (≈ 43.4 µM); against Staphylococcus aureus [18] it was 16 µg/mL (≈ 43.4 µM); against Staphylococcus aureus [21], 8 µg/mL (≈ 21.7 µM). Moreover, in the data set on Staphylococcus aureus [23], the MBC was 8 µg/mL (≈ 21.7 µM). The outcome in the data set with Staphylococcus aureus [6], in the data set on Staphylococcus aureus [8], in the data set on Staphylococcus aureus [9] and in the data set with Staphylococcus aureus [11] was Active. The MIC in the data set with Staphylococcus aureus [7] is 8 µg/mL (≈ 21.7 µM); in the data set with Staphylococcus aureus [12], 8 µg/mL (≈ 21.7 µM); in the data set on Staphylococcus aureus [13] it was 8 µg/mL (≈ 21.7 µM); against Staphylococcus aureus [16], 8 µg/mL (≈ 21.7 µM); against Staphylococcus aureus [17], 8 µg/mL (≈ 21.7 µM); with Staphylococcus aureus [19], 4 µg/mL (≈ 10.9 µM). The same molecule came in with an MIC with Staphylococcus aureus [22] of 8 µg/mL (≈ 21.7 µM).
Regarding `CCCCCCCCCOc1ccc(NC(=O)Nc2ccc(/C(C)=N/NC(=N)N)cc2)cc1`, the MBC was 32 µg/mL (≈ 70.7 µM) with Staphylococcus aureus [5]; 32 µg/mL (≈ 70.7 µM) against Staphylococcus aureus [10]; 16 µg/mL (≈ 35.4 µM) in the data set on Staphylococcus aureus [14]; 32 µg/mL (≈ 70.7 µM) with Staphylococcus aureus [15]; 64 µg/mL (≈ 141 µM) with Staphylococcus aureus [18]; 32 µg/mL (≈ 70.7 µM) with Staphylococcus aureus [21]. The molecule also showed an MBC against Staphylococcus aureus [23] of 64 µg/mL (≈ 141 µM). In addition, the outcome with Staphylococcus aureus [6], in the data set with Staphylococcus aureus [8], with Staphylococcus aureus [9] and in the data set on Staphylococcus aureus [11] was Active. The MIC against Staphylococcus aureus [7] came out at 32 µg/mL (≈ 70.7 µM); with Staphylococcus aureus [12], 16 µg/mL (≈ 35.4 µM); against Staphylococcus aureus [13], 32 µg/mL (≈ 70.7 µM); against Staphylococcus aureus [16] it was 32 µg/mL (≈ 70.7 µM); against Staphylococcus aureus [17], 16 µg/mL (≈ 35.4 µM); in the data set on Staphylococcus aureus [19] it was 32 µg/mL (≈ 70.7 µM). In the data set with Staphylococcus aureus [22], the MIC amounted to 32 µg/mL (≈ 70.7 µM).
Regarding `CNC(=C[N+](=O)[O-])NCCSCc1ccc(CN(C)C)o1` [RANITIDINE], the Papp B→A at 2 h, 10 µM in data set [24] was determined as 2.31 ×10⁻⁶ cm/s.
Consider `C/C(=N\NC(=N)N)c1ccc(NC(=O)Nc2ccc(OCC3CCC3)cc2)cc1`, for which the MBC in the data set with Staphylococcus aureus [5] was 32 µg/mL (≈ 81.1 µM); against Staphylococcus aureus [10] it was 16 µg/mL (≈ 40.6 µM); in the data set with Staphylococcus aureus [14] it was 16 µg/mL (≈ 40.6 µM); against Staphylococcus aureus [15] it was 32 µg/mL (≈ 81.1 µM); with Staphylococcus aureus [18], 32 µg/mL (≈ 81.1 µM); with Staphylococcus aureus [21], 16 µg/mL (≈ 40.6 µM). In addition, the MBC against Staphylococcus aureus [23] stood at 16 µg/mL (≈ 40.6 µM). The outcome in the data set with Staphylococcus aureus [6], in the data set with Staphylococcus aureus [8], with Staphylococcus aureus [9] and in the data set with Staphylococcus aureus [11] was Active. Moreover, the MIC against Staphylococcus aureus [7], against Staphylococcus aureus [12], against Staphylococcus aureus [13], with Staphylococcus aureus [16], in the data set with Staphylococcus aureus [17] and with Staphylococcus aureus [19] was 16 µg/mL (≈ 40.6 µM) in each case. In the data set with Staphylococcus aureus [22], this molecule yielded an MIC of 16 µg/mL (≈ 40.6 µM).

As a reminder, the half-life is how long it takes for the measured level to halve. The MBC is the lowest tested concentration that kills the bacteria rather than only halting them. Lower therefore signals more potent killing. One may read the MIC as the lowest concentration that inhibits growth of the organism. Higher therefore signals a need for much substance. The term Papp B→A denotes how fast a substance crosses the layer from the basolateral side.
